Source: PubChem BioAssay
Only some compounds are listed: those with a hit (about 2.3% of all), similar ones and a draw of the others.
TRPC4 PAM: TRPC4 (mouse) allosteric potentiation; Q9QUQ5; HEK293 TRPC4beta/mu-opioid, DAMGO EC20, Fluo-4 Ca2+ flux; stronger effect = higher value; B-score at 10 µM; 310,000 tested, 0.42% active;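 active means B-score of calcium response area above 5 SD of library B-scores, with initial fluorescence ratio within 5 SD of library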
TRPC6 inhibitor: inhibitors of mouse TRPC6 channel; B-score at 10 µM; HEK293-TRPC6, membrane potential dye, ACh-evoked depolarization; stronger effect = lower value; Q61143; 310,000 tested, 1.1% active;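 active means B-score under library mean minus 3 SD, initial fluorescence not abnormally high, positive integrated signal ratio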;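 further: B-score derived from integrated fluorescence ratio over the kinetic read; more negative B-score means stronger inhibition of depolarization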
Target sequence (Q61143 whole entry, looked up): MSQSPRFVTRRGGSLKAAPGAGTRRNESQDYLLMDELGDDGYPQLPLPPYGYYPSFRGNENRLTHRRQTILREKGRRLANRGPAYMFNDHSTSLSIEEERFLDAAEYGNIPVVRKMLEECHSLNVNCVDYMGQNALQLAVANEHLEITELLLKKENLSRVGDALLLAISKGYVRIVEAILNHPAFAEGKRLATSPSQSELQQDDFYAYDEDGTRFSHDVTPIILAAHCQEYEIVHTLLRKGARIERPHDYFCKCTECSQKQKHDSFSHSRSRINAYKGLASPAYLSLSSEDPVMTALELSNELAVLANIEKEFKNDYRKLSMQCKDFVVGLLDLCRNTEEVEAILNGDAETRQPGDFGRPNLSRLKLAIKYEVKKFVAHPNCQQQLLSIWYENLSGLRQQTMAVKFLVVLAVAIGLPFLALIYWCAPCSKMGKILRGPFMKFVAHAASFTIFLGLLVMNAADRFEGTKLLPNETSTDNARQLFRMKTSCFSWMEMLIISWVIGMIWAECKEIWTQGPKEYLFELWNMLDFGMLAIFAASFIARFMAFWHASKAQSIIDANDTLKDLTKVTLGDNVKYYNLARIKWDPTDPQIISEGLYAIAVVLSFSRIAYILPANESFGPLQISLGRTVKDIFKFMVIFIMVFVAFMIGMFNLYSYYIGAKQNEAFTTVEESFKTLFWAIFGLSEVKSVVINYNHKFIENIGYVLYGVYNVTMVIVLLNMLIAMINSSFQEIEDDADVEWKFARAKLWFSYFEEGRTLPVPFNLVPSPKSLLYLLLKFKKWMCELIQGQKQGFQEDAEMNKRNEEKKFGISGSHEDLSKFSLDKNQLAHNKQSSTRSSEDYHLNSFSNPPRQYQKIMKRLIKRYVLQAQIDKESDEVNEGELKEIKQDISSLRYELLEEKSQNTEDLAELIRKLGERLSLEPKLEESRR
TRPC4 act: activators of mouse TRPC4 channel. HEK293 TRPC4beta/mu-opioid, Fluo4 calcium fluorescence; stronger effect = higher value. 310,000 tested, 0.49% active. Q9QUQ5. B-score at 10 µM. AID 2237;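 active means B-score above 5 SD of library B-scores, and initial fluorescence ratio not above library mean plus 5 SD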;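 further: positive B-score marks a calcium rise read as TRPC4 activation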
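Assay system: HEK293 stable line with TRPC4beta plus mu-opioid receptor; schedule: 45 min room-temperature Fluo4 loading, 110 s read; technique: kinetic Fluo4 calcium fluorescence; evaluation: integrated baseline-normalised fluorescence ratio, converted to per-well B score; controls: buffer (low) and maximal DAMGO (high)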
TRPC4 inh: TRPC4 (mouse) channel inhibition | HEK293 TRPC4beta/mu-opioid, DAMGO-evoked Fluo4 calcium flux; stronger effect = lower value | B-score at 10 µM | AID 2247 | 300,000 tested, 0.39% active;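 active means B-score over 3 SD under the library average, no early fluorescence shift, positive overall ratio signal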
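test system = HEK293 cells with stable TRPC4beta plus mu-opioid receptor expression | detection = Fluo4 Ca2+ flux fluorescence | read-out = integrated fluorescence ratio relative to baseline, converted to per-well B score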
TRPC6 act: activators of mouse TRPC6 channel; Q61143; HEK293-TRPC6 membrane potential dye fluorescence; stronger effect = higher value; B-score at 10 µM; 310,000 tested, 0.13% active;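 active means B-score of the integrated fluorescence ratio above library mean plus 3 SD, and starting fluorescence ratio within library mean plus 5 SD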;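 further: higher score means more depolarization so channel activation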
TRPC4 sel inh 2: second check of whether TRPC6 inhibitors also affect mouse TRPC4. shares compounds with TRPC6 inhibitor. HEK293 TRPC4/MOR, membrane potential dye fluorescence; channel activated by saturating DAMGO dose. inhibition, % at 10 µM. 920 tested, 42% active. AID 2776;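 active means compounds whose fluorescence signal differed from control wells by over 3 SD, either direction, in both duplicate plates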
TRPC4 spec: mouse TRPC4 off-target activity of TRPC6 inhibitors | activity change, negative = inhibition, % at 10 µM | shares compounds with TRPC6 inhibitor | HEK293 TRPC4/mu-opioid, membrane potential fluorescence | 920 tested, 61% active;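 active means rise or fall in signal beyond 3 SD of buffer-only wells in both replicate plates, either sign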;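 further: integrated kinetic ratio of fluorescence range over baseline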
HEK293 MPD ctr 2-1: parental HEK293 nonspecific activity of TRPC6 inhibitors, second screen. signal change vs control, % at 10 µM. parental HEK293 membrane potential dye fluorescence; maximal acetylcholine challenge after compound addition. 920 tested, 31% active. shares compounds with TRPC6 inhibitor;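 active means membrane potential signal moving either way by over 3 SD of the maximum-effect control, in both duplicate plates, meaning non-specific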
HEK293 MPD ctr-1: checks TRPC6 inhibitor effects in parental HEK293 cells | shares compounds with TRPC6 inhibitor | parental HEK293 membrane potential dye fluorescence | membrane potential signal change, % at 10 µM | 920 tested, 60% active | AID 2780;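 active means membrane potential signal shifting up or down by more than 3 SD of buffer-only wells, on both duplicate plates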
HEK293 MPD ctr-2: parental HEK293 nonspecific activity of TRPC6 modulators; shares compounds with TRPC6 inhibitor; membrane potential dye fluorescence; membrane potential signal change, % at 10 µM; 2,400 tested, 51% active; AID 488924;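 active means membrane potential signal moves up or down beyond 5 SD from buffer-only wells, on both duplicate plates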
HEK293 MPD ctr 2-2: second counter-screen for TRPC6 modulators: effect in parental HEK293 cells; membrane potential dye fluorescence; after compound, maximal acetylcholine stimulation; shares compounds with TRPC6 inhibitor; 2,400 tested, 14% active; AID 488926; inhibition, % at 10 µM;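 active means membrane potential signal drops by more than 5 SD from the mean control signal, in both duplicate plates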
TRPC4 ctr mod: mouse TRPC4 off-target activity of TRPC6 modulators. HEK293 TRPC4/mu-opioid, membrane potential fluorescence. shares compounds with TRPC6 inhibitor. 2,400 tested, 69% active. percent change from control (negative = decrease, positive = increase), % at 10 µM;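 active means membrane potential signal moved up or down beyond 5 SD of buffer control wells, in both duplicate plates, actives on both sides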
TRPC4/MOR inh 2: mouse TRPC4 off-target activity of TRPC6 modulators, second screen | shares compounds with TRPC6 inhibitor | HEK293 TRPC4/mu-opioid, membrane potential dye fluorescence; stimulated with maximal-effect DAMGO | inhibition, % at 10 µM | 2,400 tested, 55% active | AID 488928;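 active means drop in membrane potential signal beyond 5 SD of the control wells in both duplicate plates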;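 further: TRPC4 counter screen for TRPC6 hits run under conditions tuned for TRPC6 not TRPC4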
TRPC6 inh conf: confirmation of mouse TRPC6 inhibitors; HEK293-TRPC6, membrane potential dye, ACh-evoked depolarization; 3,300 tested, 43% active; inhibition, % at 10 µM; AID 488960; shares compounds with TRPC6 inhibitor;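 active means fluorescence ratio falls more than 5 SD below the full-stimulation control mean, in both duplicate runs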;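 further: integrated fluorescence ratio of peak minus minimum over baseline after agonist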
TRPC6 act confirm: mouse TRPC6 activator confirmation; shares compounds with TRPC6 inhibitor; HEK293-TRPC6 membrane potential dye fluorescence, FDSS; activation, % at 10 µM; 2,800 tested, 11% active; AID 488961;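 active means ratio signal rise beyond 5 SD above unstimulated control wells' mean, seen in both duplicate runs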
Numbers stand for hits; - = inactive; . = no result shown.

SMILES | TRPC4 PAM | TRPC6 inhibitor | TRPC4 act | TRPC4 inh | TRPC6 act | HEK293 MPD ctr-2 | HEK293 MPD ctr 2-2 | TRPC4 ctr mod | TRPC4/MOR inh 2 | TRPC6 inh conf | TRPC6 act confirm | others
COc1cccc(C(c2nnnn2CCc2ccccc2)N2CCN(c3ccccc3)CC2)c1OC (centres undefined) | - | - | - | - | - | . | . | . | . | . | .
COCCn1nnnc1C(c1cccs1)N1CCN2CCCC2C1 (centres undefined) | - | - | - | - | - | . | . | . | . | . | .
O=c1cc(C(F)(F)F)[nH]c2c(C(F)(F)F)cccc12 | - | -10 | - | - | - | . | . | . | . | 83% | . | TRPC4 sel inh 2=66%;TRPC4 spec=58%;HEK293 MPD ctr 2-1=-;HEK293 MPD ctr-1=32%
O=C(Nc1ccccc1)C1=C[C@@H](C2CCCCC2)C[C@@H](OCc2ccc(CO)cc2)O1 | - | - | - | - | - | . | . | . | . | . | .
Cn1c(CCN2CCCCC2)nc2cc(NC(=O)COc3ccc(Cl)cc3)ccc21 | - | - | - | - | - | . | . | . | . | . | .
Nc1nc(N)c2c(n1)CCCC2 | - | - | - | - | - | . | . | . | . | . | .
CCCCCCCCCn1c2c(c(=N)c3c1CCC3)CCC2 | - | -6.32 | - | - | - | -169.0% | - | -21.0% | 36.0% | - | -
COc1ccccc1N1N=C(c2ccc([N+](=O)[O-])cc2)CC1c1ccccc1 (centres undefined) | - | - | - | - | 13 | - | - | 23% | - | - | 44%
CC(C)CN(Cc1cc(=O)oc2cc(-c3ccccc3)c(O)cc12)CC(C)C | - | - | - | - | - | . | . | . | . | . | .
CN1CCN(c2ccc(NC(=O)c3cc4ccccc4o3)cc2)CC1 | - | -5.17 | - | - | - | - | - | - | 48.5% | 41.0% | -
C/C(=N\NC(=O)c1ccncc1)c1cccc(NC(=O)c2ccc(C(C)(C)C)cc2)c1 | - | - | - | - | - | . | . | . | . | . | .
CCCCNCC(O)(c1ccc(Cl)cc1)c1ccc(Cl)cc1 | - | -5.02 | - | - | - | 120.5% | - | 26.5% | 47.0% | - | .
Cc1sc2c3ccsc3ccc2[n+]1C | - | -8.6 | - | - | - | -292% | 71% | -50% | 58% | 68% | -
N#Cc1ccc(C(=O)NNC(=O)c2ccncc2)cc1 | - | - | - | - | - | . | . | . | . | . | .
Nc1nc(N2CCCCC2)nc2ccccc12 | - | -11.1 | - | -8 | - | -211.5% | - | -42.0% | 92.5% | 70.5% | -
CCC(C(=O)NC1CCCCC1)n1c(SCc2cccc(F)c2)nc2ccncc21 (centres undefined) | - | -5.1 | - | - | - | - | - | - | - | - | -
Cc1c(C)n(CCN(C)C)c2ccc(C(=O)OCCN(C)C)cc12 | - | -7.1 | - | - | - | -153% | - | -32% | 75% | 56% | -
CCCCCCCn1c(=N)n(CC(=O)c2ccco2)c2ccccc21 | - | -5.3 | - | - | - | 94% | - | 16% | 78% | 58% | -
CCOC(=O)c1ccccc1NC(=O)c1c(F)c(F)c(F)c(F)c1F | - | -6.21 | - | - | - | - | - | - | - | - | -
CCN(Cc1nc(-c2cccc(C)c2)no1)C(=O)c1ccc2c(c1)OCO2 | - | - | - | - | - | . | . | . | . | . | .
CC(=O)N1c2ccc(S(=O)(=O)N(C)CC(=O)NCc3ccc(C)cc3)cc2CC1C (centres undefined) | - | - | - | - | - | . | . | . | . | . | .
Cc1ccc(S(=O)(=O)N2CCN(C(=O)c3cccc(-n4cccc4)c3)CC2)cc1 | - | -13.4 | - | - | 13.7 | - | - | - | - | - | -
Cc1nnc(Nc2ccc3c(c2)ncn3C)c2ccccc12 | - | -9.5 | - | - | - | . | . | . | . | 56% | - | TRPC4 sel inh 2=-;TRPC4 spec=-24%;HEK293 MPD ctr 2-1=-7.0%;HEK293 MPD ctr-1=-324%
Cc1ccc2ccc3cccnc3c2n1 | - | -5.8 | - | - | - | -248% | - | -36% | - | 44% | -
CCn1cc(C2CC(=O)NC2=O)c2ccccc21 (centres undefined) | - | - | - | - | - | . | . | . | . | . | .
SMILES | TRPC4 PAM | TRPC6 inhibitor | TRPC4 act | TRPC4 inh | TRPC6 act | HEK293 MPD ctr-2 | HEK293 MPD ctr 2-2 | TRPC4 ctr mod | TRPC4/MOR inh 2 | TRPC6 inh conf | TRPC6 act confirm | others
CN1CCN(c2nc(-c3ccccc3)ncc2S(=O)(=O)c2ccccc2)CC1 | - | - | - | - | - | . | . | . | . | . | .
Cc1ccc(C(=O)Nc2cccc(C(=O)NC3CCCC3)c2)cc1 | - | - | - | - | - | . | . | . | . | . | .
Cc1ccc(OCCNC(=O)C(=O)NCc2ccco2)cc1 | - | - | - | - | - | . | . | . | . | . | .
CN(C)CC/C=C1/c2ccccc2Sc2c(O)cc(Cl)cc21 | - | - | - | - | - | . | . | . | . | . | .
CC1CCC(CN2C(Nc3ccccc3)=NC[C@@H]2C)CC1 (some centres undefined) | - | - | - | - | - | . | . | . | . | . | .
CN(c1cccc(NS(=O)(=O)c2cccs2)c1)S(C)(=O)=O | - | -6.1 | - | - | - | - | - | - | - | - | -
COc1ccc(-c2n[nH]c(C)c2-c2ccc(Cl)cc2)c(O)c1 | - | - | - | - | - | . | . | . | . | . | .
COc1cccc2c(C)cc(N3CCCCCC3)nc12 | - | -9.4 | - | - | - | -262% | - | -47% | 86% | 46% | -
COc1ccc2nc(C)cc(NCCN3CCOCC3)c2c1 | - | -9.5 | - | - | - | -328% | 88% | -64% | 54% | 65% | -
COc1cccc(C2CC(C(F)(F)F)n3ncc(C(=O)NCC4CCCO4)c3N2)c1 (centres undefined) | - | -5.6 | - | - | - | - | - | - | - | - | -
